The source made the active and inactive calls.
How the values were obtained:
Influenza A virus [1] = assay: Antiviral activity against Influenza A virus (A/WSN/1933(H1N1)) infected in MDCK cells expressing wild type neuraminidase assessed as protection against virus-induced cytopathic effect after 48 hrs by CellTiter96 aqueous non-radioactive cell proliferation assay; type: functional, organism-based
Procedure, shortened: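 Virus at 100 TCID50 was premixed with inhibitor at varied concentrations, then added to MDCK cells (1×10^5 cells/mL). Cells were held 48 h at 37 °C under 5% CO2. Cytopathic effect was read as MTS absorbance at 490 nm after 15 min. EC50 was taken from a curve fit of percent CPE versus concentration.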

[2] = Cytotoxicity against MDCK cells after 48 hrs by CellTiter96 aqueous non-radioactive cell proliferation assay; type: cell-based, Canis lupus familiaris; settings: dog
[3] = Half life in HCl/KCl solution at pH 1.3 by HPLC method; type: physicochemical
Procedure, shortened: (§1)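 A 20 mM DMSO stock was diluted to 1 mM in buffer (50 mM HCl/KCl pH 1.3, acetate pH 4.1, phosphate pH 7.4 at 50 or 10 mM, borate pH 9.1, glycine pH 9.2), rat plasma or […]. Mixtures were shaken at 1000 rpm, 37 °C, and sampled over time for reversed-phase HPLC (214 or 254 nm). Half-life came from a pseudo-first-order fit; remaining parent was assessed at 96 h. Three runs for ZA derivatives, single for GOC derivatives.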

[4] = Half life in acetate buffer at pH 4.1 by HPLC method; type: physicochemical; procedure, shortened: as §1
[5] = Half life in 50 mM phosphate buffer at pH 7.4 by HPLC method; type: physicochemical; procedure, shortened: as §1
[6] = Half life in 10 mM phosphate buffer at pH 7.4 by HPLC method; type: physicochemical; procedure, shortened: as §1
[7] = Half life in borate buffer at pH 9.1 by HPLC method; type: physicochemical; procedure, shortened: as §1
[8] = Half life in rat plasma by HPLC method; type: ADME, cell-free; procedure, shortened: as §1
[9] = Chemical stability in HCl/KCl solution at pH 1.3 assessed as parent compound remaining after 96 hrs by HPLC method; type: physicochemical; settings: read-out: Stability; procedure, shortened: as §1
[10] = Chemical stability in acetate buffer at pH 4.1 assessed as parent compound remaining after 96 hrs by HPLC method; type: physicochemical; settings: read-out: Stability; procedure, shortened: as §1
Influenza A virus [11] = assay: Antiviral activity against Influenza A virus (A/WSN/1933(H1N1)) infected in BALB/c mouse assessed as mouse survival rate at 1.2 umol/kg/day administered intranasally for 5 days and measured at day 21 relative to control; type: functional; settings: inhaled or nasal
Influenza A virus [12] = assay: Antiviral activity against Influenza A virus (A/WSN/1933(H1N1)) infected in BALB/c mouse assessed as increase in mouse survival rate at 2.4 umol/kg/day administered intranasally for 5 days and measured at day 21 relative to control; type: functional, organism-based
Procedure, shortened: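 Female BALB/c mice (4–5 weeks old), 10 per group. Drug was given by intranasal instillation twice daily for 5 days at 2.4 μmol/kg/day, with half the dose at each administration. Mice were infected intranasally with 10 MLD50 of A/WSN/1933 (H1N1) under zoletil anaesthesia, 4 h after the first dose. PBS placebo on the same schedule. Survival was followed daily and curves compared by log-rank test.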

Influenza A virus [13] = assay: Antiviral activity against Influenza A virus (A/WSN/1933(H1N1)) infected in BALB/c mouse assessed as protection against virus-induced infection at 48 umol/kg/day administered via oral gavage for 5 days; type: functional, organism-based
Procedure, shortened: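 Female BALB/c mice (4–5 weeks old), 10 per group. Drug was given by oral gavage twice daily for 5 days at 48 μmol/kg/day. Intranasal challenge with 10 MLD50 of A/WSN/1933 (H1N1) 4 h after the first dose. PBS placebo on the same schedule. Survival was observed daily and compared by log-rank (Mantel–Cox) test.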

Influenza A virus [14] = assay: Antiviral activity against Influenza A virus (A/WSN/1933(H1N1)) infected in BALB/c mouse assessed as increase in mouse survival rate at 1.2 umol/kg/day administered intranasally for 5 days and measured at day 21 relative to control; type: functional, organism-based
[15] = Half life in human serum at 16 mg; type: ADME, organism-based
[16] = Half life in glycine buffer at pH 9.2 by HPLC method; type: physicochemical; procedure, shortened: as §1
[17] = Half life in rabbit plasma by HPLC method; type: ADME, cell-free, Oryctolagus cuniculus; procedure, shortened: as §1
[18] = Metabolic stability in […] assessed as parent compound remaining after 96 hrs by HPLC method; type: ADME, cell-free, Oryctolagus cuniculus; settings: rabbit, plasma; read-out: Stability
[19] = Drug uptake in MDCK cells at 100 uM after 48 hrs by LC-MS analysis; type: ADME, cell-based, Canis lupus familiaris; settings: dog
Procedure, shortened: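 MDCK cells (2.5×10^6, grown overnight) were exposed to compound at 100 µM final in 2% FBS medium for 48 h, with a DMSO mock. Cells were washed, lysed in RIPA, methanol-precipitated at −80 °C and filtered (10 kDa cutoff). Parent and hydrolysis product were quantified by LC–MS/MS against calibration curves (0.03–300 µM) spiked into mock lysate.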

In the case of `CCC(CC)O[C@@H]1C=C(P(=O)(O)O)C[C@H](NC(=N)N)[C@H]1NC(C)=O`, the EC50 (Influenza A virus [1]) is reported as 3.8 nM.
In the case of `CCCCCCCC(=O)/N=C(\N)N[C@H]1C=C(C(=O)O)O[C@@H]([C@H](O)[C@H](O)CO)[C@@H]1NC(C)=O`, the EC50 (Influenza A virus [1]) is reported as 90 nM, the CC50 at 48 h [2] is reported as greater than 100000 nM and the half-life [3] is reported as greater than 96 h. The half-life [4] was greater than 96 h, the half-life [5] was 39.2 h and the half-life [6] was 56.8 h. For the same compound, the half-life [7] was 26.1 h, the half-life [8] was 29.5 h and the remaining at 96 h [9] was greater than 75%. For the same compound, the remaining at 96 h [10] was greater than 75%, the survival at 1.2 µmol/kg (Influenza A virus [11]) was 100% and the Activity (Influenza A virus [12]) was “Active”.
With `CCOC(=O)C1=C[C@@H](OC(CC)CC)[C@H](NC(C)=O)[C@@H](N)C1` the Activity (Influenza A virus [13]) was “Active”.
`COc1ccc2cc([C@H](C)C(=O)/N=C(\N)N[C@H]3C=C(C(=O)O)O[C@@H]([C@H](O)[C@H](O)CO)[C@@H]3NC(C)=O)ccc2c1` gave an EC50 (Influenza A virus [1]) of 140 nM, a CC50 at 48 h [2] greater than 100000 nM and a half-life [6] of 67.2 h. It also gave a half-life [8] of 67.7 h and a survival at 1.2 µmol/kg (Influenza A virus [11]) of 70%.
With `CC(=O)N[C@H]1[C@H]([C@H](O)[C@H](O)CO)OC(C(=O)O)=C[C@@H]1NC(=N)N` [ZANAMIVIR] the EC50 (Influenza A virus [1]) was 27 nM and the Activity (Influenza A virus [14]) was “Active”.
`CC(=O)N[C@H]1[C@H]([C@H](O)[C@H](O)CO)OC(C(=O)O)=C[C@@H]1N=C(N)N` [ZANAMIVIR] showed a CC50 at 48 h [2] greater than 100000 nM and a half-life [15] of 2 to 5 h.
In the case of `CCC(CC)O[C@@H]1C=C(C(=O)O)C[C@H](N/C(N)=N/C(=O)[C@@H](C)c2ccc3cc(OC)ccc3c2)[C@H]1NC(C)=O`, the EC50 (Influenza A virus [1]) is reported as 2 nM, the CC50 at 48 h [2] is reported as greater than 100000 nM and the half-life [3] is reported as greater than 96 h. The half-life [5] was 64.9 h, the half-life [6] was 69.7 h and the half-life [7] was 76.7 h. It also gave a half-life [16] of 81.4 h, a half-life [17] greater than 96 h and a remaining at 96 h [18] of 76%. The remaining at 96 h [9] was greater than 75%.
In the case of `CCC(CC)O[C@@H]1C=C(P(=O)(O)O)C[C@H](N/C(N)=N/C(=O)CSc2ccc3ccccc3c2)[C@H]1NC(C)=O`, the EC50 (Influenza A virus [1]) is reported as 0.8 nM.
Compound `CCCCCCCC(=O)/N=C(\N)N[C@H]1CC(C(=O)O)=C[C@@H](OC(CC)CC)[C@@H]1NC(C)=O` has an EC50 (Influenza A virus [1]) of 1 nM, a CC50 at 48 h [2] greater than 100000 nM and a half-life [3] greater than 96 h. For the same compound, the half-life [7] was 18.1 h, the half-life [16] was 22.4 h and the half-life [17] was 96 h. For the same compound, the remaining at 96 h [18] was 55%, the remaining at 96 h [9] was greater than 75% and the Drug uptake [19] was 1225 nM. For the same compound, the Activity (Influenza A virus [13]) was “Active”.
Compound `CCC(CC)O[C@@H]1C=C(C(=O)O)C[C@H](N)[C@H]1NC(C)=O` [OSELTAMIVIR CARBOXYLATE] has an EC50 (Influenza A virus [1]) of 16 nM and a CC50 at 48 h [2] greater than 100000 nM.
In the case of `CCC(CC)O[C@@H]1C=C(C(=O)O)C[C@H](NC(=N)N)[C@H]1NC(C)=O`, the EC50 (Influenza A virus [1]) is reported as 7 nM and the CC50 at 48 h [2] is reported as greater than 100000 nM.
